Measured values pooled from the literature.
Target: Ephrin type-A receptor 4 (EPHA4, Homo sapiens, UniProt P54764)

| Structure (SMILES) | test | setting | remaining binding [%] |
| --- | --- | --- | --- |
| COc1cnc(Nc2cccc(S(N)(=O)=O)c2)nc1N1CCN(c2ccccc2)CC1 | binding, competition with immobilised ligand | 1 µM | 97 |
| Cc1cnc(Nc2ccc(C(=O)N3CCC(N4CCCC4)CC3)cc2)nc1-c1cc2ccccc2s1 | binding, competition with immobilised ligand | 1 µM | 57 |
| CC(=O)Nc1c(C(C)=O)c(=O)n(C)c2nc(-c3ccc(Cl)cc3Cl)c(-c3ccc(Cl)cc3)cc12 | cell-free assay, competition with immobilised ligand | 1 µM | 96 |
| C[C@H]1CCN(c2nccc(-c3cnn4ncccc34)n2)C1 | binding | 1 µM | 86 |
| Nc1ncc2c(n1)-c1c([nH]c3ccc(C#CC4CC4)cc13)CCCC2 | binding, competition with immobilised ligand | 1 µM | 100 |
| N[C@H]1CCN(c2nccc(-c3cnn4ncccc34)n2)C1 | binding | 1 µM | 100 |
| O=C(N1CCS(=O)(=O)CC1)N1C[C@H](c2ccc(OC(F)(F)F)cc2)C[C@H](c2nc(C3CC3)no2)C1 | cell-free assay, competition with immobilised ligand | 1 µM | 100 |
| F[C@@H]1CCN(c2nccc(-c3cnn4ncccc34)n2)C1 | binding | 1 µM | 100 |
| c1cncc(-c2cccc(Nc3nccc(NC4CCCCC4)n3)c2)c1 | binding, competition with immobilised ligand | 10 µM | 100 |
| O=C(NCc1ncc(C(F)(F)F)cc1Cl)c1ccc2c(c1)C1(CCS(=O)(=O)CC1)[C@H](C1CC1)N2S(=O)(=O)c1ccc(F)cc1 | cell-free assay, competition with immobilised ligand | 1 µM | 100 |
| C[C@@H](c1ccc(-n2cnc3c(N)ncnc32)cc1)N1CCc2nn(C)c(Cc3ccccc3)c2C1=O | binding, competition with immobilised ligand | 0.1 µM | 97 |
| O=C(NCC1CCOCC1)c1n[nH]cc1NC(=O)c1c(F)cccc1F | binding, competition with immobilised ligand | 1 µM | 100 |
| CN(C)c1nccc(-c2cnn3ncccc23)n1 | binding | 1 µM | 99 |
| COc1cnc(Nc2cccc(S(N)(=O)=O)c2)nc1N1CCN(c2ccccc2)C(=O)C1 | binding, competition with immobilised ligand | 1 µM | 100 |
| CNCc1ccccc1-c1csc([C@@H](C)Nc2nc(C)nc3cc(OC)c(OC)cc23)c1 | cell-free assay, competition with immobilised ligand | 1 µM | 79 |
| O=C(NCCCN1CCOCC1)c1ccc(Nc2ncc(Cl)c(-c3ccc(Cl)s3)n2)cc1 | binding, competition with immobilised ligand | 1 µM | 89 |
| Cc1c(NC(=O)c2cc(C(N)=O)nc3cc(F)ccc23)c(C(F)(F)F)nn1Cc1ccc(C(C)(C)C)cc1 | cell-free assay, competition with immobilised ligand | 1 µM | 100 |
| O=C(NCCCN1CCOCC1)c1ccc(Nc2nccc(-c3cc4ccccc4s3)n2)cc1 | binding, competition with immobilised ligand | 1 µM | 82 |
| Cc1cnn2ncc(-c3ccnc(N(C)C)n3)c2c1 | binding | 1 µM | 96 |
| C[C@@H]1CN(c2cc(-c3n[nH]c4ccc(OC5(C)CC5)cc34)ncn2)C[C@H](C)O1 | cell-free assay, competition with immobilised ligand | 0.1 µM | 89 |
| CC1CCCN1c1nccc(-c2cnn3ncccc23)n1 (stereo not shown) | binding | 1 µM | 97 |
| CNC(=O)c1ccc(Nc2ncc(C(F)(F)F)c(NCc3nccnc3N(C)S(C)(=O)=O)n2)cc1 | cell-free assay, competition with immobilised ligand | 0.1 µM | 99 |
